Our source for the Activity and inhibition values is ChEMBL document CHEMBL1147961, “Synthesis and biological evaluation of new 6-s-cis locked 1,2,25-trihydroxyprevitamin D3 analogues” (2007).

Assay [1] concerns MCF7. The experiment in a line: Antiproliferative activity against human MCF7 cells after 72 hrs relative to 1-alpha,25-(OH)2-D3. The format is functional. The method, boiled down: (§1)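 MCF-7 breast cancer cells (ATCC) incubated 72 h with a range of concentrations of analogues, reference 1α,25-(OH)2-D3 or vehicle. Proliferation read as [3H]thymidine incorporation.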
Assay [2] has as its target T1, Vitamin D-binding protein (Homo sapiens) (UniProt P02774).
T1 sequence (whole entry): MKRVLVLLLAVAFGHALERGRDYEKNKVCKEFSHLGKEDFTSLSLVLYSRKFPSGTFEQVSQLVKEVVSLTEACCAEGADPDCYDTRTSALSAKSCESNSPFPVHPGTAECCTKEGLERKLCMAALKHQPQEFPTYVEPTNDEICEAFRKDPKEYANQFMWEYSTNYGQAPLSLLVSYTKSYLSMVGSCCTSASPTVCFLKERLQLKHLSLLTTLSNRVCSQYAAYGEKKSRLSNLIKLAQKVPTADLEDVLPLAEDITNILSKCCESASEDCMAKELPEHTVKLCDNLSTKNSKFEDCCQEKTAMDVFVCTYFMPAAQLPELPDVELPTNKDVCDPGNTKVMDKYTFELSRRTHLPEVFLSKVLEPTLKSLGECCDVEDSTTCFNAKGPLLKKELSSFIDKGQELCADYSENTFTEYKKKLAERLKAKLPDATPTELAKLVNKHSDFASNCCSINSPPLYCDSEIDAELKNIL
The experiment in a line: Binding affinity to human DBP relative to 1-alpha,25-(OH)2-D3.

Assay [3] deals with T2, Vitamin D3 receptor (Sus scrofa) (UniProt A3RGC1).
T2 sequence (whole entry): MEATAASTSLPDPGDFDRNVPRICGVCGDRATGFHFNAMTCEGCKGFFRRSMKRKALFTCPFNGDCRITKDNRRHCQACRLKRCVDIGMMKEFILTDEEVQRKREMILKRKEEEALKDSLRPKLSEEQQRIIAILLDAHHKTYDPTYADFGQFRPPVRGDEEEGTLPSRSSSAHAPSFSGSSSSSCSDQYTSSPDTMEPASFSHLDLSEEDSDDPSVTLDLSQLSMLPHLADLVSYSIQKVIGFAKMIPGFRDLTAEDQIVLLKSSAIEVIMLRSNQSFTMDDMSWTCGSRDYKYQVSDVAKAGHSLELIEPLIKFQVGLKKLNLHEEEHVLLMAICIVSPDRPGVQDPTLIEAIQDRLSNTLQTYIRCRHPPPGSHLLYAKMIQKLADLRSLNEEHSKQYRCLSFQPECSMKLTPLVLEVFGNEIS
Put plainly: Displacement of [3H]1-alpha,25-(OH)2-D3 from VDR in pig intestinal mucosa relative to 1-alpha,25-(OH)2-D3. The format is tissue-based. The procedure, abridged: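 Competitive binding using high-speed supernatant of intestinal mucosa homogenates from normal pigs, competing against [3H]-1α,25-(OH)2-D3. Relative affinity taken from the concentration displacing 50% of tracer, with 1α,25-(OH)2-D3 set at 100%.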
(In general: Displacement assays read how much labelled ligand stays bound in the presence of the test substance.)

The test system of assay [4] is MCF7. The experiment in a line: Antiproliferative activity against human MCF7 cells at 1 uM after 72 hrs relative to 1-alpha,25-(OH)2-D3. Format: functional. As to conditions: MCF7, 72 h. The method, boiled down:
as §1

Usually inhibition stands for the share of the control response that was lost under treatment.

For `C[C@H](CCCC(C)(C)O)[C@H]1CC[C@H]2C(/C=C\C3=C[C@H](O)[C@@H](O)[C@H](O)C3)=CCC[C@]12C`, the values for the Activity (in the assay on MCF7 [1]; in assay [2]; in assay [3]) were 0%, 2% and less than 0.1%, respectively.
With `C[C@H](CCCC(C)(C)O)[C@H]1CC[C@H]2C(/C=C\C3=C[C@@H](O)[C@H](O)[C@H](O)C3)=CCC[C@]12C`, in the assay with MCF7 [4], at 1 µM the inhibition was 70%. For the same molecule, the Activity in the assay with MCF7 [1] is 6%; in assay [2], 8%; in assay [3] it was 2%.
`C[C@H](CCCC(C)(C)O)[C@H]1CC[C@H]2C(/C=C\C3=C[C@@H](O)[C@@H](O)[C@@H](O)C3)=CCC[C@]12C`: the Activity was 0% with MCF7 [1], 7% in assay [2] and less than 0.1% in assay [3].
On to `C[C@H](CCCC(C)(C)O)[C@H]1CC[C@H]2C(/C=C\C3=C[C@@H](O)[C@@H](O)[C@H](O)C3)=CCC[C@]12C`, for which the Activity in the assay on MCF7 [1] was 2%; in assay [2], 4%; in assay [3] it was 0.2%.
